# Published values from different studies.
# Compare with care: the assays were run in different laboratories.
# Target: Myotonin-protein kinase (DMPK, Homo sapiens, UniProt Q09013)
# Sequence (Q09013 1-629, as in one of the studies): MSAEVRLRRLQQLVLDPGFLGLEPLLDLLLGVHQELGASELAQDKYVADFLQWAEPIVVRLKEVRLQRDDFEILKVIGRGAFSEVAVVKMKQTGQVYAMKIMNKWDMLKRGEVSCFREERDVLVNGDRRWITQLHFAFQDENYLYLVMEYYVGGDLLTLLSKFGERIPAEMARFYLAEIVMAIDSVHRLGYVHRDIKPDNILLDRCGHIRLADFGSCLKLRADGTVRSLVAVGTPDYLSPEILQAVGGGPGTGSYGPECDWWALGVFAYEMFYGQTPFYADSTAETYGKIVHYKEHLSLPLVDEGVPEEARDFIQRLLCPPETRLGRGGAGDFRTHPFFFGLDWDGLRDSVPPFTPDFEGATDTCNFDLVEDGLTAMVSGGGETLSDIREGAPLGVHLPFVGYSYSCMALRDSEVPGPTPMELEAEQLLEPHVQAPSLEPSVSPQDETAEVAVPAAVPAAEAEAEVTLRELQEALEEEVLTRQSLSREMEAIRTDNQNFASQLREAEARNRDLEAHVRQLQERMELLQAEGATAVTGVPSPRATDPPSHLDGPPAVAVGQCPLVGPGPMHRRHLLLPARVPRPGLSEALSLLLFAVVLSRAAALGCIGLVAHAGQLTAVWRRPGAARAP
Structure (SMILES),test,conditions,endpoint,value
CC(C)S(=O)(=O)c1ccc2nccc(Nc3ccc4sc(C5CCCC5)nc4c3)c2c1,"enzyme activity, inhibitor",1 µM,activity vs control,80%
COc1ccc2oc(-c3ccc4nc(N)oc4c3)c/c(=N\c3ccccc3NC(=O)CCN)c2c1,binding,1 µM,remaining binding,102%
C=CC(=O)N1CCC([C@@H]2CCNc3c(C(N)=O)c(-c4ccc(Oc5ccccc5)cc4)nn32)CC1,"enzyme activity, inhibitor",1 µM,inhibition,10%
COc1ccc2[nH]c3c4[nH]c5ccc(OC)cc5c4c4c(c3c2c1)C(=O)NC4=O,"binding, competition with immobilised ligand",1 µM,remaining binding,56%
C1=C/COCc2cc(ccc2OCCN2CCCC2)Nc2nccc(n2)-c2cccc(c2)COC/1,binding,0.1 µM,remaining binding,100%
Cc1ccc(NC(=O)c2ccnc(C(F)(F)F)c2)cc1-c1cc(OCCO)nc(N2CCOCC2)c1,"binding, competition with immobilised ligand",1 µM,remaining binding,100%
C=CC(=O)N1CCC[C@@H](n2nc(-c3ccc(Oc4ccccc4)cc3)c3c(N)ncnc32)C1,"enzyme activity, inhibitor",1 µM,inhibition,1%
CCCCC(=O)Nc1ccc(-c2ccc3ncn(CCC)c(=O)c3c2)cn1,"binding, competition with immobilised ligand",0.5 µM,remaining binding,83%
